Tb MetRS inh – blocks T. brucei methionyl-tRNA synthetase activity | purified T. brucei MetRS, ATP depletion, Kinase-Glo luminescence | inhibition, % at 11.9 µM | actives 0.4% (n = 360,000) | AID 624268;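 active means inhibition above a per-plate cutoff of the control wells' mean inhibition plus 3 SD, cut at about 5.5% in these data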;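 further: 0% = DMSO wells median and 100% = median of wells with control inhibitor compound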
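Measured by: Kinase-Glo luciferase luminescence reporting remaining unconsumed ATP. Material: purified T. brucei MetRS enzyme. Doses: 11.9 µM compound single dose, 0.9% DMSO. Medium: HEPES buffer containing pyrophosphatase, BSA, spermine, DTT. Times: 15 min preincubation, 2 h reaction, all 25 °C. Reagent: methionine, ATP and bulk E. coli tRNA.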
HCV core dimer – blocks dimerization of HCV core protein | actives 0.33% (n = 300,000) | inhibition, % at 5 µM | TR-FRET GST/Flag-core106 dimerization, 1536-well;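 active means inhibition above the mean of all tested compounds plus 3 SD, set per screening campaign, cut at about 45% in these data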
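Assay system – GST-tagged and Flag-tagged HCV core protein residues 1-106 · Quantity – core106 proteins, GST 13.5 nM and Flag 17 nM · Benchmarks – unlabelled core106 and no-GST-core106 wells · Read-out basis – percent inhibition of core106 dimerization signal · Detection – time-resolved FRET, ex 340 nm, em 617 and 671 nm · Schedule – 4 h at 22.5 °C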
Rce1 inhib – blocks yeast Ras-converting enzyme. AID 2563. calls only. actives 0.27% (n = 290,000). yeast membranes, quenched prenylated peptide cleavage fluorescence. Q03530;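 active means fall in fluorescence gain of 50% or more versus controls, with final raw signal at or below 3038400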;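 further: plate controls were neutral control wells for no effect and wells lacking membranes for full effect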
Target sequence (Q03530 whole entry, looked up): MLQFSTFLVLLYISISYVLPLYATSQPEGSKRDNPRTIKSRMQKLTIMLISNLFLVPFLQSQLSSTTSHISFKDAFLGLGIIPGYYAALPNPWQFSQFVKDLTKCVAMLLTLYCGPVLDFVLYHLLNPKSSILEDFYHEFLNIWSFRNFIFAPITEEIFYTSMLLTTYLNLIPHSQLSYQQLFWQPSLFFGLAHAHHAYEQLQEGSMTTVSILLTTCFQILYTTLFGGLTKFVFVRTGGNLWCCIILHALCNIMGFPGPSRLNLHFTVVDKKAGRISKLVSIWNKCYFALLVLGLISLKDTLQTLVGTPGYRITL
NadD inh – inhibitors of Staphylococcus aureus NadD; purified NadD enzyme, colorimetric absorbance read-out; inhibition, % at 20 µM; actives 0.78% (n = 360,000); AID 602399; in the data active means inhibition above about 26%
DSG3 Ab inh – human desmoglein-3 autoantibody binding inhibition; binding (percent of control), % at 10 µM; actives 0.48% (n = 310,000); DSG3-coupled beads, scFv-anti-DSG3-GFP binding, flow cytometry; stronger effect = lower value;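 active means binding more than 3 SD below its plate's average and above zero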;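 further: hits lower antibody fragment binding to DSG3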
NadD conf – confirmation of Staphylococcus aureus NadD inhibitors; inhibition, % at 20 µM; shares compounds with NadD inh; purified S. aureus NadD, colorimetric enzyme assay; actives 13% (n = 2,000); in the data active means inhibition mostly above about 42%, no sharp cut-off; inactive means mostly below about 42%
Numbers without * were called inactive; i = inactive; . = no result given. An excerpt weighted towards active compounds, which were near 1.9% of everything screened.

SMILES	Tb MetRS inh	HCV core dimer	Rce1 inhib	NadD inh	DSG3 Ab inh	NadD conf
O=C(Nc1cccc(Oc2c(F)c(F)c(F)c(F)c2F)c1)N1C[C@@H]2C[C@@H](C1)c1cccc(=O)n1C2	-1	-1	i	-2	107	.
O=C(Nc1ccc(Oc2ccc3c(c2)C(=O)N(c2ccc(O)cc2)C3=O)cc1)c1cccs1	-1	10	i	34*	118	-4
Cc1cccc(C)c1NC(=O)CNC(=O)CCCN1C(=O)c2cccc3cccc(c23)C1=O	0	.	.	2	102	.
O=C(C[C@H]1C[C@H](C(=O)N2CCCCC2)[C@@]2(CCc3ccccc3)c3[nH]c4cc(-c5ccco5)ccc4c3CCN2C1=O)NCc1cccc(C(F)(F)F)c1	0	.	.	54*	104	25
O=C(CSc1nnc(-c2cccnc2)n1-c1ccccc1)NCc1ccc2c(c1)OCO2	0	2	i	-4	94	.
Cc1cccc(NC(=O)c2nc[nH]c2C(=O)NCCN(CCNC(=O)c2[nH]cnc2C(=O)Nc2cccc(C)c2)CCNC(=O)c2[nH]cnc2C(=O)Nc2cccc(C)c2)c1	0	.	.	42*	93	-1
O=C(O)c1ccc(/C=N/NC(=O)c2ccc(CN3c4cccc5cccc(c45)S3(=O)=O)cc2)cc1	0	11	i	30*	92	66*
Cc1ccc(-c2csc(C3=C(O)CN(NC(=O)c4ccc([N+](=O)[O-])cc4)C3=N)n2)cc1	-1	48*	i	30*	98	7
COc1cc(OC)cc(C(=O)N/N=C/c2ccc(OC)c(COc3ccc4ccccc4c3)c2)c1	0	39	i	40*	.	11
COc1cc2c(cc1NC(=O)CN1CCN(S(=O)(=O)c3ccc(C)cc3)CC1)oc1ccccc12	-3	9	i	33*	61	8
O=C(Nc1ccc(Cl)cc1)c1nc[nH]c1C(=O)NCCN(CCNC(=O)c1[nH]cnc1C(=O)Nc1ccc(Cl)cc1)CCNC(=O)c1[nH]cnc1C(=O)Nc1ccc(Cl)cc1	0	.	.	57*	89	3
C(=N\n1cnnc1)/c1cccc2ccccc12	-1	2	i	0	103	.
CC(C)c1c(O)nc(SCC(=O)N2CCCCC2)[nH]c1=O	0	-7	i	-3	103	.
COc1ccccc1Cc1c(-c2ccco2)nc2cc(C)c(Br)c(C)n12	-1	.	.	60*	.	21
Cc1cc(C)cc(NC(=O)C(OC(=O)c2ccc(NC(=O)CC#N)cc2)c2ccccc2)c1 (configuration not stated)	0	39	i	40*	94	45*
COc1ncc(-c2ccc(N3C(c4ccsc4)=Cc4ccc(F)cc4C3CC(=O)c3ccco3)cc2)cn1 (configuration not stated)	0	.	.	35*	.	10
COCCn1c(C)cc(C2=NNC(=Nc3ccc(Cl)cc3Cl)SC2)c1C	-1	25	i	36*	94	3
COc1ccc(C2NCCc3c2[nH]c2ccccc32)cc1CSc1nc2ccccc2s1 (configuration not stated)	-1	-8	i	44*	107	11
Cc1ccc(NC2CCCN(C(=O)c3ccnc(Cl)c3)C2)cc1C (configuration not stated)	0	-4	i	2	97	.
O=C1CC(=C2c3ccccc3-c3ccccc32)C(=O)N1CCN1CCN(c2ccccc2)CC1	0	18	i	38*	96	27
NC(=S)N/N=C/c1ccc(-c2ccc(Cl)c(Cl)c2)o1	0	37	i	39*	108	12
COc1ccccc1CNCC(=O)Nc1ccc(N(C)C)cc1	0	-13	i	-5	105	.
O=C1OC(c2cccs2)=N/C1=C\c1ccc(-c2cccc(Cl)c2)o1	-1	21	i	46*	114	8
CCOC(=O)C1CCCN(C(=O)c2cccc(S(=O)(=O)N3CC(C)OC(C)C3)c2)C1 (configuration not stated)	-1	4	i	-2	76	.
Cc1ccc2nc(N/N=C\c3ccc([N+](=O)[O-])o3)nc(-c3ccccc3)c2c1	-1	22	i	37*	106	11
SMILES	Tb MetRS inh	HCV core dimer	Rce1 inhib	NadD inh	DSG3 Ab inh	NadD conf
Cc1cc(C)c2nc(NNC(=O)c3ccc(S(=O)(=O)N4CC(C)CC(C)C4)cc3)sc2c1 (configuration not stated)	0	38	i	34*	100	24
CC(C)Cc1n[nH]c(=O)c2c1nnn2Cc1ccccc1F	0	0	i	-5	93	.
O=c1c2ccccc2ncn1-c1ccc(Cl)cc1Cl	1	1	i	4	106	.
C[C@@H]1CN([C@H](C)CO)C(=O)CCCn2nncc2CO[C@H]1CN(C)S(=O)(=O)c1ccc2c(c1)OCCCO2	0	.	.	-1	.	.
O=C(c1cc(C2CC2)on1)N1CCOCC1	0	-6	i	1	96	.
O=C(c1ccco1)N1CCC(N2CCN(c3ccccc3)CC2)CC1	0	-2	i	-5	90	.
CS(=O)(=O)N(CC(=O)Nc1ccc2c(c1)OCO2)Cc1ccccc1	0	-2	i	3	97	.
O=C(NCCCOC(=O)c1ccccc1)c1ccccc1	0	.	.	-2	97	.
CC1=C(C(=O)N2CCCCCC2)CC(CC(=O)NC2CCCCC2)C(=O)N1Cc1ccccc1 (configuration not stated)	0	.	.	-1	.	.
N#Cc1ccc(NC(=O)CSc2nc3[nH]c(=O)cc(O)c3s2)cc1	0	.	.	-2	.	.
O=C(C[C@H]1C[C@H](C(=O)N2CCCCC2)[C@@]2(CCc3ccccc3)c3[nH]c4cc(-c5ccco5)ccc4c3CCN2C1=O)NCCC1=CCCCC1	0	.	.	56*	94	13
O=C(/C=C\c1cn(-c2ccccc2)nc1-c1ccccc1)Nc1nccs1	0	15	i	17	96	.
COc1cc(/C=C/c2ccc3c(Br)cc(Br)c(O)c3n2)ccc1O	1	2	i	61*	102	47
O=C(CN1CCCCCC1)N1c2ccccc2Sc2ccccc21	-1	0	i	-4	105	.
CC(C)CNC(=O)CCCSc1nc2ccccc2[nH]1	-1	-8	i	8	103	.
Cc1ccccc1-n1c(SCC(=O)N/N=C/C=C/c2ccccc2[N+](=O)[O-])nc2ccccc2c1=O	0	26	i	33*	94	18
O=C(COc1ccc(Cl)cc1Cl)NCc1ccco1	1	-1	i	3	.	.
CCCCN(CC)C(=O)c1n[nH]c(=O)c2ccccc12	-2	6	i	0	96	.
O=[N+]([O-])c1ccccc1/C=C/C=N/Nc1ccc(S(=O)(=O)Nc2ccc(Cl)cc2)cc1[N+](=O)[O-]	-1	31	i	26*	104	2
Cc1cc(C)c2nc(SCC(=O)Nc3ccc(S(=O)(=O)N4CCCC4)cc3)c(C)cc2c1	0	-11	i	36*	100	9

Screening data (PubChem BioAssay)
